Series [1] deals with T1, C-X-C chemokine receptor type 2 (Homo sapiens, UniProt P25025).
T1 sequence (P25025 whole entry): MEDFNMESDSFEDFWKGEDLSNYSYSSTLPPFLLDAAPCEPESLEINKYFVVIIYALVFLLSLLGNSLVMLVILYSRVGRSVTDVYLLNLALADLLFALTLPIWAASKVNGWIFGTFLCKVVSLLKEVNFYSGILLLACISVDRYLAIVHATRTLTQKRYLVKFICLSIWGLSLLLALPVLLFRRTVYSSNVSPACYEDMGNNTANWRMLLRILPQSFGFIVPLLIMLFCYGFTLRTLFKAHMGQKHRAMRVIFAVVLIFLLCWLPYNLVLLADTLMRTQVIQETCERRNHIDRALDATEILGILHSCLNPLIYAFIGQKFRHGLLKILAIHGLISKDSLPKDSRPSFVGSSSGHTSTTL
Description: Displacement of europium labeled-human IL8 from human cloned CXCR2 expressed in Sf9 membrane with Galphai3-beta-1-gamma-2 by DELFIA binding assay. In a few lines: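 Lysates (40 µg/mL) incubated in triplicate with 2 nM Eu-IL-8 and compound, 90 min at room temperature. Filtered and washed, enhancement solution added, time-resolved fluorescence read at 340/612 nm with 400 µs delay. Background defined with 200 nM unlabeled human IL-8. IC50 by four-parameter logistic fit.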

For series [2], the target named is T1, C-X-C chemokine receptor type 2. Briefly: Antagonist activity at human cloned CXCR2 by calcium flux FLIPR assay. Format: functional. An outline of the steps:
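Chem-1 cells carrying cloned human CXCR2 coupled to Gi/o, seeded at 5 × 10⁵ cells/mL and left to adhere overnight in DMEM without G-418. Loaded with half-strength Calcium 3 dye in HBSS/20 mM Hepes pH 7.4/2.5 mM probenecid, with compound in triplicate, 30 min at 37 °C then 30 min at room temperature. Stimulated with human IL-8 (4 nM solution added). Fluorescence 485/525 read every 2 s. IC50 from a four-parameter logistic fit.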

The next series concerns the target T2, Cytochrome P450 1A2 (Homo sapiens, UniProt P05177).
T2 sequence (P05177 whole entry): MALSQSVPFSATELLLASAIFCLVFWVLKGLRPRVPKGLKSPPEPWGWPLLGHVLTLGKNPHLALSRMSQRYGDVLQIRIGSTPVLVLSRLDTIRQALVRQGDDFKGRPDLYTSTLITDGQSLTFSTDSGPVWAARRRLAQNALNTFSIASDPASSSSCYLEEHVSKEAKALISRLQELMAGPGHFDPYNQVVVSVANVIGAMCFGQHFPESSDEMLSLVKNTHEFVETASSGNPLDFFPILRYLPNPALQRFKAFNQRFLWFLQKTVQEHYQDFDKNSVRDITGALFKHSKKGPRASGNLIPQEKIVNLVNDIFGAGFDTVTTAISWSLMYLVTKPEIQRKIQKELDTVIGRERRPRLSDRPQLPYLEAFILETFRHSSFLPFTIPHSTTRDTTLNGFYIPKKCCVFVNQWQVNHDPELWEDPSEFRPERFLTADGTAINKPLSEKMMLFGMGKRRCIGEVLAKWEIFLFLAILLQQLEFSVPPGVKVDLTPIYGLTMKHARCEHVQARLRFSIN
Briefly: Inhibition of CYP1A2. Format: ADME.

Another series deals with Cytochrome P450 2C9 (Homo sapiens, UniProt P11712). Briefly: Inhibition of CYP2C9. Format: ADME.
In another series the target is Cytochrome P450 3A4 (Homo sapiens, UniProt P08684). Description: Inhibition of CYP3A4. Format: ADME.
In the next series the target is Cytochrome P450 2C19 (Homo sapiens, UniProt P33261). Description: Inhibition of CYP2C19. Format: ADME.
The next series deals with Cytochrome P450 2D6 (Homo sapiens, UniProt P10635). Briefly: Inhibition of CYP2D6. Format: ADME.
Series [3] is described as follows: Stability in rat liver microsomes after 10 mins. Format: ADME, Microsome. The following applies: read-out: Stability. In general terms: Liver microsomes are vesicles of endoplasmic reticulum, rich in cytochrome P450 enzymes.
Series [4] can be described thus: Stability in human liver microsomes after 10 mins. Format: ADME, Microsome. To be noted: read-out: Stability.
Series [5] is described as follows: Plasma protein binding in rat. Format: ADME, cell-free. To be noted: read-out: PPB.
The nature of series [6]: Half life in iv dosed rat. To be noted: in vivo. Format: ADME, organism-based.
Series [7] in a line: Clearance in iv dosed rat. Format: ADME, organism-based. The following applies: in vivo.
A short description of series [8]: Oral bioavailability in rat. Format: ADME, organism-based. The following applies: in vivo.
Series [9] concerns Rattus norvegicus. Description: Reduction of hyperoxia-induced neutrophil accumulation in newborn rat at 10 mg/kg, ip after 7 days. Format: functional. Further details: scale not given: the % may be the effect or the level left. The following applies: route intraperitoneal.
Series [10] relates to Rattus norvegicus. Briefly: Reduction of hyperoxia-induced neutrophil accumulation in newborn rat at 10 mg/kg, ip after 7 days. The arrangement: scale not given: the % may be the effect or the level left. The following applies: route intraperitoneal.

A value given as a limit tells only on which side of the number the result lay.

Chain of Cytochrome P450 2C9 (P11712 whole entry): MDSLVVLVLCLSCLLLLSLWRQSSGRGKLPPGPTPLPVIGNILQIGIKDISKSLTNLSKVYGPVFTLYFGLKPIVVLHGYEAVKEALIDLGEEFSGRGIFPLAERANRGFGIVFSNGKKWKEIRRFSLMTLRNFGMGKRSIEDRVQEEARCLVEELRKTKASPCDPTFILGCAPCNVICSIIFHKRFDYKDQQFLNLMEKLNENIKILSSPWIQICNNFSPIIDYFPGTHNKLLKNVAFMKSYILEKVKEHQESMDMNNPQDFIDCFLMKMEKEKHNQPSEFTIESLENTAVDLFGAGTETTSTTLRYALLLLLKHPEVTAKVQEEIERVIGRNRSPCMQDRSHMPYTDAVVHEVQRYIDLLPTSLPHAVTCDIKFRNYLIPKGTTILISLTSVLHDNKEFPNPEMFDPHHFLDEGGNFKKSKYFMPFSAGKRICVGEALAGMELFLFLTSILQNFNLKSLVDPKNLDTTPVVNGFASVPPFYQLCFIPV
Chain of Cytochrome P450 2D6 (P10635 whole entry): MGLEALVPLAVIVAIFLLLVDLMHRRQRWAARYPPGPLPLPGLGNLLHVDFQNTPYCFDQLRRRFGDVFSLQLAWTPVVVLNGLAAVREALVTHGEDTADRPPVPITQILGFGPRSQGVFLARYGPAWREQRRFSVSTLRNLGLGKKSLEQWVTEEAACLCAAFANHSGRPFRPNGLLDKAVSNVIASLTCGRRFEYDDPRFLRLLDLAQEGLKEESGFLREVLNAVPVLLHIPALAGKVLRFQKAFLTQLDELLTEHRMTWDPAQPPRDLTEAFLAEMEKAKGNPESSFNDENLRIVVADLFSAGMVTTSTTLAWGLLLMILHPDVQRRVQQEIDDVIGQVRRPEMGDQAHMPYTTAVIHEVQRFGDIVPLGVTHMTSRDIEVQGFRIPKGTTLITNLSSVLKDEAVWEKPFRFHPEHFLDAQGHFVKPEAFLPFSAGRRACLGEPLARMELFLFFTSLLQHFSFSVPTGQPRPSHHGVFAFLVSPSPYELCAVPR
Chain of Cytochrome P450 2C19 (P33261 whole entry): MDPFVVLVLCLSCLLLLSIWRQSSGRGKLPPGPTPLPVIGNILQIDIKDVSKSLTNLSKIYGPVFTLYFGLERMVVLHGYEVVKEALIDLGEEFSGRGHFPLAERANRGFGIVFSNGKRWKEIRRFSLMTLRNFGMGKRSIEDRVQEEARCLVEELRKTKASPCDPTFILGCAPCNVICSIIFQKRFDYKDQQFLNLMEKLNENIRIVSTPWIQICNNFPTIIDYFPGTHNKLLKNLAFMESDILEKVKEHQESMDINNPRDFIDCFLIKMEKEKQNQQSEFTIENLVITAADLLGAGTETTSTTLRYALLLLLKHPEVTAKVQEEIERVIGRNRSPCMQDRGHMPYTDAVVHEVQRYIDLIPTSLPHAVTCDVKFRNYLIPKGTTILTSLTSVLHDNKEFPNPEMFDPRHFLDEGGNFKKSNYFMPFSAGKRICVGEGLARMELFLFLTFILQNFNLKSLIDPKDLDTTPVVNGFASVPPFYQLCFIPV
Chain of Cytochrome P450 3A4 (P08684 whole entry): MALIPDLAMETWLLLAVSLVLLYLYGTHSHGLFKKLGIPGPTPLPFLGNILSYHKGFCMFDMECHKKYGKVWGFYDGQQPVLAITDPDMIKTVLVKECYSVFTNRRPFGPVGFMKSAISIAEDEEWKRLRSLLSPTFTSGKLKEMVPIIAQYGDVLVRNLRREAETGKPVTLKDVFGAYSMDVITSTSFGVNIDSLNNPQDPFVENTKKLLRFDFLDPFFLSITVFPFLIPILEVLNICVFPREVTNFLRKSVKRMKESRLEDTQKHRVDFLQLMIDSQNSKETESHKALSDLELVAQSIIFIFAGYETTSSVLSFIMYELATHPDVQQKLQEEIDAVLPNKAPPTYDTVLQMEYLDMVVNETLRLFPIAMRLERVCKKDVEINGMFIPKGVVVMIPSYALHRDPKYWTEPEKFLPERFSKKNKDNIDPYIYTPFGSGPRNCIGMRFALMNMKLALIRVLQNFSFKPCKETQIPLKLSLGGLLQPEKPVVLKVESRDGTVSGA

Turning to `N#Cc1ccc2[nH]c(-c3ccc(F)cc3)c(CCCC(=O)NS(=O)(=O)N3CCOCC3)c2c1`, the IC50 (usually the concentration that inhibits the measured activity by half) in series [1] was found to be 150 nM.

In series [1], `COc1cc2[nH]c(-c3ccc(F)cc3)c(CCCC(=O)NS(=O)(=O)N(C)C)c2cc1C#N` came in with a half-maximal inhibitory concentration (IC50) of 57 nM.

`Cc1cc2[nH]c(-c3ccc(F)cc3)c(CCCC(=O)NS(=O)(=O)N(C)C)c2cc1C#N` showed an IC50 in series [1] of 24 nM.

`CS(=O)(=O)NC(=O)NCCc1c(-c2ccc(F)cc2)[nH]c2ccc(C#N)cc12` yielded an IC50 in [1] of 640 nM.

As to `O=C(NCCc1c(-c2ccc(F)cc2)[nH]c2ccc(Br)cc12)NS(=O)(=O)c1ccccc1`, the concentration for half-maximal inhibition (IC50) was found to be 120 nM in [1] and 4 nM in series [2].

Molecule `N#Cc1ccc2[nH]c(-c3ccc(F)cc3)c(CCNC(=O)NS(=O)(=O)c3ccc(F)cc3)c2c1` had an IC50 in [1] of 520 nM.

`N#Cc1ccc2[nH]c(-c3ccc(F)cc3)c(CCNC(=O)NS(=O)(=O)c3ccccc3)c2c1` registered an IC50 in series [1] of 140 nM.

`CC(C)S(=O)(=O)NC(=O)CCCc1c(-c2ccc(F)cc2)[nH]c2ccc(C#N)cc12` showed an IC50 in series [1] of 220 nM.

`CS(=O)(=O)NC(=O)CCCc1c(-c2ccc(F)cc2)[nH]c2ccc(Br)cc12` yielded a 50% inhibitory concentration (IC50) in series [1] of 170 nM.

The molecule `CCS(=O)(=O)NC(=O)CCCc1c(-c2ccc(F)cc2)[nH]c2ccc(C#N)cc12` returned an IC50 in series [1] of 64 nM.

`N#Cc1ccc2[nH]c(-c3ccc(F)cc3)c(CCCC(=O)NS(=O)(=O)c3ccccc3)c2c1` yielded an IC50 in series [1] of 260 nM.

Take `N#Cc1ccc2[nH]c(-c3ccc(F)cc3)c(CCCC(=O)NS(=O)(=O)C(F)(F)F)c2c1`: the IC50 is 87 nM in series [1] and 70 nM in series [2].

Regarding `CNS(=O)(=O)NC(=O)CCCc1c(-c2ccc(F)cc2)[nH]c2ccc(C#N)cc12`, the half-inhibitory concentration (IC50) is 120 nM in series [1] and 14 nM in series [2].

As to `N#Cc1ccc2[nH]c(-c3ccc(F)cc3)c(CCCC(=O)NS(N)(=O)=O)c2c1`, in [1], the IC50 stood at 66 nM.

In turn, `CCCCNS(=O)(=O)NC(=O)CCCc1c(-c2ccc(F)cc2)[nH]c2ccc(C#N)cc12` gave an IC50 in [1] of 1100 nM.

`CN(C(=O)CCCc1c(-c2ccc(F)cc2)[nH]c2ccc(C#N)cc12)S(C)(=O)=O`: the 50% inhibitory concentration (IC50) in series [1] was > 2000 nM.

In the case of `CCCS(=O)(=O)NC(=O)CCCc1c(-c2ccc(F)cc2)[nH]c2ccc(C#N)cc12`, the IC50 in series [1] is 1300 nM.

On to `COCCNS(=O)(=O)NC(=O)CCCc1c(-c2ccc(F)cc2)[nH]c2ccc(C#N)cc12`, for which the IC50 in [1] came out at 260 nM.

`Cc1cc2[nH]c(-c3ccc(F)cc3)c(CCCC(=O)NS(C)(=O)=O)c2cc1C#N` showed an IC50 in series [1] of 19 nM.

Take `CN(C)S(=O)(=O)NC(=O)CCCc1c(-c2ccc(F)cc2)[nH]c2ccc(C#N)cc12`: the IC50 on Cytochrome P450 1A2 was > 5 µM; in series [1], 50 nM; in series [2], 5 nM; on Cytochrome P450 2C9, 1320 nM; at Cytochrome P450 3A4, > 5 µM; at Cytochrome P450 2C19, > 5 µM. The IC50 against Cytochrome P450 2D6 is > 5 µM. Also, the remaining at 10 min came to 100% in series [3] and 76.8% in [4]. Besides, the fraction unbound in [5] was < 0.01. In addition, in [6], the half-life – broadly, the time needed for the level to fall by half in the phase considered – was 162 min. In addition, the clearance (usually the volume of plasma or blood freed of the substance per unit of time) in series [7] came out at 3.8 mL/min/kg. In [8], the bioavailability was found to be 107%. Besides, the Activity in the series with Rattus norvegicus [9] and with Rattus norvegicus [10] was 50% each time.

In turn, `CCN(CC)S(=O)(=O)NC(=O)CCCc1c(-c2ccc(F)cc2)[nH]c2ccc(C#N)cc12` gave a half-maximal inhibitory concentration (IC50) in [1] of 1100 nM.

As for `N#Cc1ccc2[nH]c(-c3ccc(F)cc3)c(CCCC(=O)NS(=O)(=O)Cc3ccccc3)c2c1`, the IC50 in [1] came out at 1400 nM.

As to `COc1cc2[nH]c(-c3ccc(F)cc3)c(CCCC(=O)NS(C)(=O)=O)c2cc1C#N`, the IC50 in series [1] turned out to be 160 nM.

`N#Cc1ccc2[nH]c(-c3ccc(F)cc3)c(CCCC(=O)NS(=O)(=O)Nc3ccccc3)c2c1` came in with a 50% inhibitory concentration (IC50) in [1] of 880 nM.

On to `CS(=O)(=O)NC(=O)NCCc1c(-c2ccc(F)cc2)[nH]c2ccc(Br)cc12`, for which the IC50 in series [1] is 250 nM; in series [2] it was 90 nM.

`N#Cc1ccc2[nH]c(-c3ccc(F)cc3)c(CCNC(=O)NS(=O)(=O)c3ccccc3Cl)c2c1` returned an IC50 in [1] of 400 nM.

Regarding `CS(=O)(=O)NC(=O)CCCc1c(-c2ccc(F)cc2)[nH]c2ccc(C#N)cc12`, the 50% inhibitory concentration (IC50) in series [1] amounted to 72 nM; in [2] it was 32 nM.

For the origin of these results see ChEMBL document CHEMBL1141538, “Carboxylic acid bioisosteres acylsulfonamides, acylsulfamides, and sulfonylureas as novel antagonists of the CXCR2 receptor” (Bioorg Med Chem Lett, 2008).
